TLR4-MyD88 BLA = inhibitors of TLR4-MyD88 association in cells, primary screen, cell-based, HeLa CL3-4, BLA complementation, FRET ratio; HeLa CL3-4 TLR4/MyD88 BLA complementation; inhibition, % at 8.4 µM; 200,000 compounds, 0.18% hits; AID 861, 2007; in the data active means inhibition above about 25%
MC4R antag cAMP = MC4R antagonists of cAMP signaling, primary screen, cell-based, TR-FRET, antagonist arm of biased-ligand search; MC4R-expressing cells, MTII-stimulated cAMP, LANCE TR-FRET; AID 540295, 2011; inhibition, % at 6.5 µM; 360,000 compounds, 0.48% hits; Melanocortin receptor 4 (Homo sapiens), P32245;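 active means inhibition above its plate's cutoff, the mean of tested wells on that plate plus 3 SD, cut at about 29% in these data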
Target sequence (P32245 whole entry, looked up): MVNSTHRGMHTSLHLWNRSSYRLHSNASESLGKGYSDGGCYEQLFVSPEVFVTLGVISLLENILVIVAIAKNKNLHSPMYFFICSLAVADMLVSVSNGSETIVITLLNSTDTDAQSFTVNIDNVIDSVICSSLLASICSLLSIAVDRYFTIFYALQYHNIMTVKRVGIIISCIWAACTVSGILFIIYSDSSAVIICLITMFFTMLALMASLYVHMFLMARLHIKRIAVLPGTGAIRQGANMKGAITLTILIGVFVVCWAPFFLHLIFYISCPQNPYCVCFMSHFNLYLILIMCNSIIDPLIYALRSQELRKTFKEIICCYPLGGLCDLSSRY
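system = U2OS cells with stable human MC4R expression | also added = Melanotan II challenge after compound preincubation | dosing = one concentration, 6.5 µM nominal | incubation = compound 30 min, challenge 1 h, detection 1 h | measured by = TR-FRET with Eu-cAMP and labeled anti-cAMP, 671 nm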
MC4R ag barr = MC4R agonists recruiting beta-arrestin, primary screen, cell-based, luminescence, agonist arm of biased-ligand search. U2OS MC4R beta-arrestin complementation; percent of melanotan II response, DMSO zero. activation, % at 8.9 µM. 360,000 compounds, 0.98% hits;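 active means activation above a per-plate cutoff, the mean activation of sample wells on that plate plus 3 SD, cut at about 8% in these data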
NOD2 RIPK2 PPI = NOD2-RIPK2 binding disruptors in cells, primary screen, fluorescence, CHO cells, BLA complementation; AID 624267, 2012; Receptor-interacting serine/threonine-protein kinase 2 (Homo sapiens), O43353; 360,000 compounds, 0.38% hits; inhibition, % at 4.98 µM; CCF4 ratio; in the data active means inhibition above about 21%
TLR9-MyD88 block = inhibitors of TLR9-MyD88 association in cells, primary screen, cell-based, CHO, BLA complementation, fluorescence | AID 504734, 2011 | inhibition, % at 4.98 µM | 340,000 compounds, 0.21% hits | CCF4 FRET ratio | Toll-like receptor 9 (Homo sapiens) + Myeloid differentiation primary response protein …;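 active means inhibition above the mean over all tested compounds plus 3 SD, cut at about 21% in these data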
cAMP nonselect = nonselective cAMP signaling inhibitors, parental cells, counter-screen for MC4R biased antagonist project, cell-based, TR-FRET, U2OS, forskolin, triplicate. shares compounds with MC4R antag cAMP. LANCE TR-FRET. inhibition, % at 6.5 µM. 1,600 compounds, 26% hits. AID 602193, 2012;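 active means mean inhibition over triplicates above the low-control well mean plus 3 SD, set per campaign, cut at about 13% in these data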;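 further: signal is single emission at 671 nm which falls as cellular cAMP rises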
MC4R antag conf = MC4R cAMP antagonists, retest, confirmation, cell-based, TR-FRET. shares compounds with MC4R antag cAMP. MC4R-expressing cells, MTII-stimulated cAMP. inhibition, % at 6.5 µM. 1,600 compounds, 27% hits. AID 602195, 2012; in the data active means inhibition above about 29%
Large screens that a line does not name were inactive (follow-up assays come after a bar, where shown). Shown are actives, neighbours in structure and some others; about 1.8% of the full set was active somewhere.

CCn1c2ccccc2c2cc(/C=N/NC(=O)c3ccc(O)cc3)ccc21	MC4R antag cAMP 29 | cAMP nonselect inactive | MC4R antag conf inactive
COC(=O)COc1ccc(S(=O)(=O)N2CCc3ccccc3C2)cc1	MC4R antag cAMP 29 | cAMP nonselect 14 | MC4R antag conf inactive
COc1cc(/C=C2\C(=N)N3N=C(S(C)(=O)=O)SC3=NC2=O)ccc1OCCOc1ccc(C)cc1	MC4R antag cAMP 34 (no result: TLR4-MyD88 BLA) | cAMP nonselect inactive | MC4R antag conf inactive
CCn1cc(C(=O)O)c(=O)c2cnc(N3CCN(C(=O)Nc4ccccc4)CC3)nc21	none (no result: MC4R antag cAMP, MC4R ag barr, NOD2 RIPK2 PPI, TLR9-MyD88 block)
O=C1CNC(=O)/C1=C/c1ccc(Br)cc1	MC4R antag cAMP 32 (no result: TLR4-MyD88 BLA) | cAMP nonselect inactive | MC4R antag conf inactive
O=C(O)c1ccccc1-c1c2cc(I)c(=O)c(I)c-2oc2c(I)c(O)c(I)cc12	MC4R antag cAMP active (no result: TLR4-MyD88 BLA) | cAMP nonselect 105 | MC4R antag conf 164
O=C(C#Cc1ccccc1)c1ccccc1	MC4R antag cAMP 51 (no result: TLR4-MyD88 BLA) | cAMP nonselect 29 | MC4R antag conf 36
O=C1N(Cc2cccc(Cl)c2)C[C@@H]2C[C@@H](c3cccc4cccnc34)N3CCC[C@@]123	MC4R antag cAMP 34 | cAMP nonselect inactive | MC4R antag conf inactive
CN1CCN(C2Cc3ccccc3Sc3ccc(Cl)cc32)CC1 (centres undefined)	none (no result: TLR4-MyD88 BLA)
CCCCOc1ccc(C(=O)N2CCN(CC(=O)Nc3ccc(C)cc3)CC2)cc1OC	none (no result: TLR4-MyD88 BLA)
Cc1ccc(C(=O)NCC(=O)OCC(=O)Nc2ccc(Cl)cc2C(F)(F)F)cc1C	MC4R antag cAMP 29 | cAMP nonselect inactive | MC4R antag conf inactive
CCN1CCN(c2nnc(-c3ccc(C)cc3)c3ccccc23)CC1	none (no result: TLR4-MyD88 BLA)
COCCN(CC(=O)Nc1cccc(C)c1C)C(=O)c1ccc(-n2cccn2)cc1	none (no result: TLR4-MyD88 BLA)
CC(=O)Nc1ccc(S(=O)(=O)Nc2nc3ccccc3nc2Nc2ccc(C(=O)O)c(O)c2)cc1	none (no result: TLR4-MyD88 BLA)
O=c1ccncn1C1OC(CO)C(O)C1O (centres undefined)	none (no result: TLR4-MyD88 BLA)
CCOC(=O)c1c(-c2ccc(C)o2)csc1NC(=O)COC(=O)c1cccs1	MC4R antag cAMP 31 | cAMP nonselect inactive | MC4R antag conf inactive
COc1ccc(C(=O)/C=C/C(=O)N(Cc2ccccc2)C(C(=O)NC2CCCCC2)c2ccncc2)c(O)c1 (centres undefined)	none
COc1cc(/C=C/C(=O)O)cc(S(=O)(=O)NCCCC(=O)O)c1OC	none
CCOc1ccccc1N(C(=O)c1snc(C(N)=O)c1N)C(C(=O)NCc1ccccc1)c1ccc(O)cc1 (centres undefined)	MC4R antag cAMP 30.5 (no result: TLR4-MyD88 BLA) | cAMP nonselect inactive | MC4R antag conf inactive
CCOc1ccc(N(CC(=O)NCCc2ccccc2)C(=O)CCC(=O)Nc2cc(C)ccn2)cc1	none (no result: TLR4-MyD88 BLA)
COC(=O)C(Cc1ccc(O)cc1)NC(=O)C1CCN(S(=O)(=O)c2ccc(C)cc2)CC1 (centres undefined)	MC4R antag cAMP 30 (no result: TLR4-MyD88 BLA) | cAMP nonselect 18 | MC4R antag conf 31
COc1ccccc1NCC(=O)N/N=C(\C)c1cccs1	MC4R antag cAMP 40 | cAMP nonselect inactive | MC4R antag conf inactive
CCn1cc(C(=O)O)c(=O)c2cnc(N3CCN(C(=S)Nc4ccccc4)CC3)nc21	MC4R antag cAMP 31.2 (no result: TLR4-MyD88 BLA) | cAMP nonselect inactive | MC4R antag conf inactive
COC(=O)C(CC(C)C)NC(=O)c1cccs1 (centres undefined)	none

Screens as filed in PubChem.
